From ChEMBL document CHEMBL1136720, “Orally active, antimalarial, anticancer, artemisinin-derived trioxane dimers with high stability and efficacy” (J Med Chem, 2003)

Tests used:
[1] = tested on: Mus musculus; test: In vivo antimalarial activity in mice (Mus musculus) infected with Plasmodium berghei NY malaria parasite after oral administration for 4 days; format: functional; conditions: 96 h
Procedure, shortened: (§1)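 Mice infected with P. berghei NY were given drug intravenously or orally (per line) daily for 4 days, following a published protocol. The work was run as two separate groups of experiments, each with its own reference drugs.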

[2] = tested on: Mus musculus; test: In vivo antimalarial activity in mice (Mus musculus) infected with Plasmodium berghei NY malaria parasite after oral administration determined as parasite suppression at 10 mg/kg; format: functional; procedure, shortened: as §1
[3] = tested on: Mus musculus; test: In vivo antimalarial activity in mice (Mus musculus) infected with Plasmodium berghei NY malaria parasite after intravenous administration determined as parasite suppression at 10 mg/kg; format: functional; procedure, shortened: as §1
[4] = tested on: Plasmodium falciparum; test: In vitro antimalarial activity against chloroquine-sensitive Plasmodium falciparum NF 54; format: functional, organism-based
Procedure, shortened: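 In vitro test run in quadruplicate for each set, with the value taken from a fitted dose–response curve. Artemisinin was run as a concurrent control (n = 10).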

[5] = tested on: Mus musculus; test: In vivo antimalarial activity in mice (Mus musculus) infected with Plasmodium berghei NY malaria parasite after intravenous administration for 4 days; format: functional; conditions: 96 h; procedure, shortened: as §1
[6] = tested on: Mus musculus; test: In vivo antimalarial activity in mice (Mus musculus) infected with Plasmodium berghei NY malaria parasite after oral administration for 4 days (Experiment 1); format: functional; conditions: 96 h
Procedure, shortened: (§2)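 P. berghei NY-infected mice given the compound orally once daily for 4 days, following a previously published protocol. Two separate groups of experiments were run, each with its own concurrent reference drugs.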

[7] = tested on: Mus musculus; test: In vivo antimalarial activity in mice (Mus musculus) infected with Plasmodium berghei NY malaria parasite after oral administration determined as parasite suppression at 10 mg/kg (Experiment 2); format: functional
Procedure, shortened: (§3)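 P. berghei NY-infected mice dosed orally at 10 mg/kg body weight, following a previously published protocol. Read-out is % suppression of parasite growth. Two separate groups of experiments were run, each with its own concurrent reference drugs.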

[8] = tested on: Mus musculus; test: In vivo antimalarial activity in mice (Mus musculus) infected with Plasmodium berghei NY malaria parasite after oral administration for 4 days (Experiment 2); format: functional; conditions: 96 h; procedure, shortened: as §2
[9] = tested on: Mus musculus; test: In vivo antimalarial activity in mice (Mus musculus) infected with Plasmodium berghei NY malaria parasite after oral administration determined as parasite suppression at 10 mg/kg (Experiment 1); format: functional; procedure, shortened: as §3
[10] = tested on: Mus musculus; test: In vivo antimalarial activity in mice (Mus musculus) infected with Plasmodium berghei NY malaria parasite after intravenous administration for 4 days (Experiment 2); format: functional; conditions: 96 h; procedure, shortened: as §1
[11] = tested on: Mus musculus; test: In vivo antimalarial activity in mice (Mus musculus) infected with Plasmodium berghei NY malaria parasite after intravenous administration determined as parasite suppression at 10 mg/kg (Experiment 1); format: functional; procedure, shortened: as §1
[12] = tested on: Mus musculus; test: In vivo antimalarial activity in mice (Mus musculus) infected with Plasmodium berghei NY malaria parasite after intravenous administration for 4 days (Experiment 1); format: functional; conditions: 96 h; procedure, shortened: as §1
[13] = tested on: Mus musculus; test: In vivo antimalarial activity in mice (Mus musculus) infected with Plasmodium berghei NY malaria parasite after intravenous administration determined as parasite suppression at 10 mg/kg (Experiment 2); format: functional; procedure, shortened: as §1

Structure (SMILES): C[C@@H]1CC[C@H]2[C@@H](C)C(CC(COC(=O)CCC(=O)O)CC3OC4O[C@]5(C)CC[C@H]6[C@H](C)CC[C@@H]([C@H]3C)C46OO5)OC3O[C@]4(C)CCC1C32OO4 (stereo partly specified)
- ED50 [1]: 9 mg/kg/day
- ED90 [1]: 15 mg/kg/day
- Parasite suppression [2]: 79.2%
- Parasite suppression [3]: 81%
- IC50 [4]: 2 nM
- ED50 [5]: 2.2 mg/kg/day
- ED90 [5]: 6.3 mg/kg/day

Structure (SMILES): C[C@@H]1CC[C@H]2[C@@H](C)C(CC(CO)CC3OC4O[C@]5(C)CC[C@H]6[C@H](C)CC[C@@H]([C@H]3C)C46OO5)OC3O[C@]4(C)CCC1C32OO4 (stereo partly specified)
- IC50 [4]: 0.87 nM

Structure (SMILES): C[C@@H]1CC[C@H]2[C@@H](C)C(CC3(CC4OC5O[C@]6(C)CC[C@H]7[C@H](C)CC[C@@H]([C@H]4C)C57OO6)CO3)OC3O[C@]4(C)CCC1C32OO4 (stereo partly specified)
- IC50 [4]: 2.8 nM

Structure (SMILES): C[C@@H]1CC[C@H]2[C@@H](C)C(=O)O[C@@H]3O[C@@]4(C)CC[C@@H]1[C@]32OO4 [ARTEMISININ]
- IC50 [4]: 9 nM

Structure (SMILES): C=C(CC1OC2O[C@]3(C)CCC4[C@H](C)CC[C@@H]([C@H]1C)C24OO3)CC1OC2O[C@]3(C)CC[C@H]4[C@H](C)CC[C@@H]([C@H]1C)C24OO3 (stereo partly specified)
- IC50 [4]: 24 nM

Structure (SMILES): C[C@H]1[C@H](OC(=O)CCC(=O)[O-])O[C@@H]2O[C@@]3(C)CC[C@H]4[C@H](C)CC[C@@H]1[C@@]24OO3.[Na+] [SODIUM ARESUNATE]
- ED50 [6]: 10 mg/kg/day
- ED90 [6]: 39 mg/kg/day
- Parasite suppression [7]: 50.9%
- ED50 [8]: 5.5 mg/kg/day
- ED90 [8]: 70 mg/kg/day
- Parasite suppression [9]: 52.8%

Structure (SMILES): C[C@@H]1[C@H](OCc2ccc(C(=O)O)cc2)O[C@@H]2O[C@@]3(C)CC[C@@H]4[C@@H](C)CC[C@@H]1[C@]24OO3 (stereo in doubt) [ARTELINIC ACID]
- ED50 [10]: 5.6 mg/kg/day
- ED90 [10]: 43 mg/kg/day
- Parasite suppression [11]: 54.7%
- ED50 [12]: 11 mg/kg/day
- ED90 [12]: 25 mg/kg/day
- Parasite suppression [13]: 42.4%

Structure (SMILES): C[C@@H]1CC[C@H]2[C@@H](C)C(CC(O)(CC3OC4O[C@]5(C)CC[C@H]6[C@H](C)CC[C@@H]([C@H]3C)C46OO5)CS(=O)(=O)c3ccc(C(=O)O)cc3)OC3O[C@]4(C)CCC1C32OO4 (stereo partly specified)
- ED50 [1]: 7.5 mg/kg/day
- ED90 [1]: 35 mg/kg/day
- Parasite suppression [2]: 46.1%
- Parasite suppression [3]: 83.4%
- IC50 [4]: 2.4 nM
- ED50 [5]: 2.7 mg/kg/day
- ED90 [5]: 10 mg/kg/day

Structure (SMILES): C[C@@H]1CC[C@H]2[C@@H](C)C(CC(O)(COC(=O)CCC(=O)O)CC3OC4O[C@]5(C)CC[C@H]6[C@H](C)CC[C@@H]([C@H]3C)C46OO5)OC3O[C@]4(C)CCC1C32OO4 (stereo partly specified) [TERTIARY ALCOHOL PRIMARY SUCCINATEESTER]
- ED50 [1]: 4.8 mg/kg/day
- ED90 [1]: 34 mg/kg/day
- Parasite suppression [2]: 55.4%
- Parasite suppression [3]: 83.4%
- IC50 [4]: 3 nM
- ED50 [5]: 2.4 mg/kg/day
- ED90 [5]: 11 mg/kg/day

Structure (SMILES): C[C@H]1[C@@H](CC(O)(CO)C[C@H]2O[C@@H]3O[C@]4(C)CC[C@H]5[C@H](C)CC[C@@H]([C@H]2C)[C@@]35OO4)O[C@@H]2O[C@]3(C)CC[C@H]4[C@H](C)CC[C@@H]1[C@@]24OO3 (stereo partly specified)
- IC50 [4]: 0.59 nM

Structure (SMILES): C[C@@H]1CC[C@H]2[C@@H](C)C(CC(COC(=O)c3ccncc3)CC3OC4O[C@]5(C)CC[C@H]6[C@H](C)CC[C@@H]([C@H]3C)C46OO5)OC3O[C@]4(C)CCC1C32OO4 (stereo partly specified)
- IC50 [4]: 1.7 nM

Structure (SMILES): C[C@@H]1CC[C@H]2[C@@H](C)C(CC(=O)CC3OC4O[C@]5(C)CC[C@H]6[C@H](C)CC[C@@H]([C@H]3C)C46OO5)OC3O[C@]4(C)CCC1C32OO4 (stereo partly specified)
- IC50 [4]: 0.91 nM

Structure (SMILES): C[C@@H]1CC[C@H]2[C@@H](C)C(CC(O)(CC3OC4O[C@]5(C)CC[C@H]6[C@H](C)CC[C@@H]([C@H]3C)C46OO5)c3ccc(C(=O)O)cc3)OC3O[C@]4(C)CCC1C32OO4 (stereo partly specified)
- IC50 [4]: 2.1 nM
